According to ChEMBL document CHEMBL3045066, “Synthesis, structure-activity relationships (SAR) and in silico studies of coumarin derivatives with antifungal activity” (2013):
≈ marks a conversion by molar mass, not a printed value.

Assays:
Format in all cases: functional
[1] = tested on: Aspergillus fumigatus; assay: Antifungal activity against Aspergillus fumigatus ATCC 40640 after 72 hr by broth microdilution method; details: ATCC 40640, 72 h
Outline: (§1)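 Molds were grown 7 days on SDA at 25–28 °C, and conidia were harvested in sterile 0.85% NaCl. Conidia were counted by hemocytometer and adjusted to about 5 × 10^6 conidia/mL. Microdilution used Sabouraud broth in 96-well plates with compound at 2048 to 8 μg/mL and about 2.5 × 10^5 conidia/mL per well. Plates were incubated at 25–28 °C for 72 h, with readings confirmed at 7 days. Amphotericin B was the reference.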

[2] = tested on: Aspergillus flavus; assay: Antifungal activity against Aspergillus flavus LM 247 after 72 hr by broth microdilution method; details: LM 247, 72 h; outline: as §1
[3] = tested on: Aspergillus fumigatus; assay: Antifungal activity against Aspergillus fumigatus ATCC 46913 after 72 hr by broth microdilution method; details: ATCC 46913, 72 h; outline: as §1
[4] = tested on: Aspergillus flavus; assay: Antifungal activity against Aspergillus flavus LM 26 after 72 hr by broth microdilution method; details: LM 26, 72 h; outline: as §1
[5] = tested on: Aspergillus flavus; assay: Antifungal activity against Aspergillus flavus LM 210 after 72 hr by broth microdilution method; details: LM 210, 72 h; outline: as §1
[6] = tested on: Aspergillus flavus; assay: Antifungal activity against Aspergillus flavus ATCC 16013 after 72 hr by broth microdilution method; details: ATCC 16013, 72 h; outline: as §1
[7] = tested on: Aspergillus fumigatus; assay: Antifungal activity against Aspergillus fumigatus IPP 210 after 72 hr by broth microdilution method; details: IPP 210, 72 h; outline: as §1
[8] = tested on: Aspergillus fumigatus; assay: Antifungal activity against Aspergillus fumigatus ATCC 16913 after 72 hr by broth microdilution method; details: for MIC: Aspergillus fumigatus, ATCC 16913, 72 h; outline: as §1

Row | MIC [1] [µg/mL] | MIC [2] [µg/mL] | MIC [3] [µg/mL] | MIC [4] [µg/mL] | MIC [5] [µg/mL] | MIC [6] [µg/mL] | MIC [7] [µg/mL] | log(1/MIC) [8] | MIC [8] [µg/mL] | SMILES
1 | 256 (≈ 1250 µM) | 256 (≈ 1250 µM) | 256 (≈ 1250 µM) | 256 (≈ 1250 µM) | 256 (≈ 1250 µM) | 256 (≈ 1250 µM) | 256 (≈ 1250 µM) | 2.89 | 256 (≈ 1250 µM) | CC(=O)Oc1ccc2oc(=O)ccc2c1
2 | 16 (≈ 77.2 µM) | 16 (≈ 77.2 µM) | 16 (≈ 77.2 µM) | 16 (≈ 77.2 µM) | 16 (≈ 77.2 µM) | 16 (≈ 77.2 µM) | 16 (≈ 77.2 µM) | 4.11 | 16 (≈ 77.2 µM) | O=c1ccc2cc([N+](=O)[O-])c(O)cc2o1
3 | 64 (≈ 395 µM) | 128 (≈ 789 µM) | 64 (≈ 395 µM) | 128 (≈ 789 µM) | 128 (≈ 789 µM) | 128 (≈ 789 µM) | 64 (≈ 395 µM) | 3.4 | 64 (≈ 395 µM) | O=c1oc2ccccc2cc1O [3-HYDROXYCOUMARIN]
4 | ≥ 2050 | ≥ 2050 | ≥ 2050 | ≥ 2050 | ≥ 2050 | ≥ 2050 | ≥ 2050 | 1.89 | ≥ 2050 | O=c1ccc2cc(O)ccc2o1 [6-HYDROXYCOUMARIN]
5 | ≥ 2050 | ≥ 2050 | ≥ 2050 | ≥ 2050 | ≥ 2050 | ≥ 2050 | ≥ 2050 | 1.93 | ≥ 2050 | O=c1ccc2cc(O)c(O)cc2o1 [ESCULETIN]
6 | ≥ 2050 | ≥ 2050 | ≥ 2050 | ≥ 2050 | ≥ 2050 | ≥ 2050 | ≥ 2050 | 2 | ≥ 2050 | COc1cc2ccc(=O)oc2c(O)c1O [FRAXETIN]
7 | ≥ 2050 | ≥ 2050 | ≥ 2050 | ≥ 2050 | ≥ 2050 | ≥ 2050 | ≥ 2050 | 1.97 | ≥ 2050 | COc1cc2ccc(=O)oc2cc1O [SCOPOLETIN]
8 | ≥ 2050 | ≥ 2050 | ≥ 2050 | ≥ 2050 | ≥ 2050 | ≥ 2050 | ≥ 2050 | 1.89 | ≥ 2050 | O=c1ccc2ccc(O)cc2o1 [UMBELLIFERONE]

The remaining lines, values behind:

Row | SMILES | MIC [1] [µg/mL] | MIC [2] [µg/mL] | MIC [3] [µg/mL] | MIC [4] [µg/mL] | MIC [5] [µg/mL] | MIC [6] [µg/mL] | MIC [7] [µg/mL] | log(1/MIC) [8] | MIC [8] [µg/mL]
9 | C=CCOc1ccc2oc(=O)ccc2c1 | ≥ 2050 | ≥ 2050 | ≥ 2050 | ≥ 2050 | ≥ 2050 | ≥ 2050 | ≥ 2050 | 1.99 | ≥ 2050
10 | C=CCOc1cc(=O)oc2ccccc12 | 32 (≈ 158 µM) | 1020 (≈ 5060 µM) | 32 (≈ 158 µM) | 64 (≈ 317 µM) | 32 (≈ 158 µM) | 32 (≈ 158 µM) | 64 (≈ 317 µM) | 3.8 | 32 (≈ 158 µM)
11 | CC(C)=CCOc1ccc2oc(=O)ccc2c1 | ≥ 2050 | ≥ 2050 | ≥ 2050 | ≥ 2050 | ≥ 2050 | ≥ 2050 | ≥ 2050 | 2.05 | ≥ 2050
12 | CC(C)=CCC/C(C)=C/COc1ccc2oc(=O)ccc2c1 | ≥ 2050 | ≥ 2050 | ≥ 2050 | ≥ 2050 | ≥ 2050 | ≥ 2050 | ≥ 2050 | 2.16 | ≥ 2050
13 | CC(=O)Oc1cc(=O)oc2ccccc12 | 16 (≈ 78.4 µM) | 16 (≈ 78.4 µM) | 16 (≈ 78.4 µM) | 16 (≈ 78.4 µM) | 16 (≈ 78.4 µM) | 16 (≈ 78.4 µM) | 16 (≈ 78.4 µM) | 4.1 | 16 (≈ 78.4 µM)
14 | CCOC(=O)COc1ccc2ccc(=O)oc2c1 | 512 (≈ 2060 µM) | 512 (≈ 2060 µM) | 512 (≈ 2060 µM) | 512 (≈ 2060 µM) | 512 (≈ 2060 µM) | 512 (≈ 2060 µM) | 512 (≈ 2060 µM) | 2.68 | 512 (≈ 2060 µM)
15 | O=c1ccc2c([N+](=O)[O-])c(O)c([N+](=O)[O-])cc2o1 | 512 (≈ 2030 µM) | 512 (≈ 2030 µM) | 512 (≈ 2030 µM) | 512 (≈ 2030 µM) | 512 (≈ 2030 µM) | 512 (≈ 2030 µM) | 512 (≈ 2030 µM) | 2.69 | 512 (≈ 2030 µM)
16 | O=c1oc2ccccc2c(O)c1[N+](=O)[O-] | 1020 (≈ 4940 µM) | 1020 (≈ 4940 µM) | 1020 (≈ 4940 µM) | 1020 (≈ 4940 µM) | 1020 (≈ 4940 µM) | 1020 (≈ 4940 µM) | 1020 (≈ 4940 µM) | 2.3 | 1020 (≈ 4940 µM)
17 | O=c1cc(O)c2ccccc2o1 [4-HYDROXYCOUMARINS] | ≥ 2050 | ≥ 2050 | ≥ 2050 | ≥ 2050 | ≥ 2050 | ≥ 2050 | ≥ 2050 | 1.89 | ≥ 2050
18 | CC(=O)Oc1ccc2ccc(=O)oc2c1 [7-ACETOXYCOUMARIN] | 64 (≈ 313 µM) | 128 (≈ 627 µM) | 64 (≈ 313 µM) | 64 (≈ 313 µM) | 64 (≈ 313 µM) | 64 (≈ 313 µM) | 64 (≈ 313 µM) | 3.5 | 64 (≈ 313 µM)
19 | C=CCOc1ccc2ccc(=O)oc2c1 [7-ALLYLOXYCOUMARIN] | 64 (≈ 317 µM) | 256 (≈ 1270 µM) | 64 (≈ 317 µM) | 64 (≈ 317 µM) | 64 (≈ 317 µM) | 64 (≈ 317 µM) | 64 (≈ 317 µM) | 3.49 | 64 (≈ 317 µM)
20 | CC(C)=CCOc1ccc2ccc(=O)oc2c1 [7-PRENYLOXYCOUMARIN] | 128 (≈ 556 µM) | 1020 (≈ 4450 µM) | 128 (≈ 556 µM) | 1020 (≈ 4450 µM) | 1020 (≈ 4450 µM) | 1020 (≈ 4450 µM) | 128 (≈ 556 µM) | 3.25 | 128 (≈ 556 µM)
21 | C[C@@H]1[C@H](O)[C@@H](C)/C=C/C=C/C=C/C=C/C=C/C=C/C=C/[C@H](O[C@@H]2O[C@H](C)[C@@H](O)[C@H](N)[C@@H]2O)C[C@@H]2O[C@](O)(C[C@@H](O)C[C@@H](O)[C@H](O)CC[C@@H](O)C[C@@H](O)CC(=O)O[C@H]1C)C[C@H](O)[C@H]2C(=O)O [AMPHOTERICIN B] | 2 (≈ 2.16 µM) | 8 (≈ 8.66 µM) | 2 (≈ 2.16 µM) | 512 (≈ 554 µM) | 2 (≈ 2.16 µM) | 2 (≈ 2.16 µM) | 2 (≈ 2.16 µM) | – | 2 (≈ 2.16 µM)
22 | CC(C)=CCC/C(C)=C/COc1ccc2ccc(=O)oc2c1 [AURAPTENE] | ≥ 2050 | ≥ 2050 | ≥ 2050 | ≥ 2050 | ≥ 2050 | ≥ 2050 | ≥ 2050 | 2.16 | ≥ 2050
23 | O=C(O)c1cc2ccccc2oc1=O [COUMARIN-3-CARBOXYLIC ACID] | 1020 (≈ 5390 µM) | ≥ 2050 | 1020 (≈ 5390 µM) | 1020 (≈ 5390 µM) | 1020 (≈ 5390 µM) | 1020 (≈ 5390 µM) | 1020 (≈ 5390 µM) | 2.26 | 1020 (≈ 5390 µM)
24 | O=c1ccc2ccccc2o1 [COUMARIN] | 1020 (≈ 7010 µM) | 1020 (≈ 7010 µM) | 1020 (≈ 7010 µM) | 1020 (≈ 7010 µM) | 1020 (≈ 7010 µM) | 1020 (≈ 7010 µM) | 1020 (≈ 7010 µM) | 2.15 | 1020 (≈ 7010 µM)
25 | O=c1oc2ccccc2c(O)c1Cc1c(O)c2ccccc2oc1=O [DICUMAROL] | ≥ 2050 | ≥ 2050 | ≥ 2050 | ≥ 2050 | ≥ 2050 | ≥ 2050 | ≥ 2050 | 2.21 | ≥ 2050
